Test results from ChEMBL document CHEMBL3244135, “11,12-Secoprostaglandins. 1. Acylhydroxyalkanoic acids and related compounds” (J Med Chem, 1977).
Calls of active or inactive are those of the source. The rule behind the calls is not given here.

Legend:
Mus musculus [1] = species: Mus musculus; experiment: Binding affinity to prostanoid receptor in [8-14C]-adenine-treated CD-1 mouse ovary assessed as increase in c-AMP production at 10 ug/mL after 30 mins by paper chromatographic analysis in presence of phosphodiesterase inhibitor theophylline; assay type: tissue-based; conditions: Female gonad
How it was run: (§1)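 Virgin CD-1 female mice over 70 days old; three ovaries (15-25 mg), denuded of fat, preincubated 1 h at 37 °C in 2 ml aerated Krebs–Ringer phosphate pH 7.2 with 1 μCi adenine-8-14C. Theophylline (0.2 ml of 0.05 M stock) and compound in Me2SO then added, 30 min at 37 °C. Stopped with trichloroacetic acid; cAMP-14C isolated, paper chromatography; expressed as fold over untreated ovaries.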

Mus musculus [2] = species: Mus musculus; experiment: Binding affinity to prostanoid receptor in [8-14C]-adenine-treated CD-1 mouse ovary assessed as increase in c-AMP production at 100 ug/mL after 30 mins by paper chromatographic analysis in presence of phosphodiesterase inhibitor theophylline; assay type: tissue-based; conditions: Female gonad; how it was run: as §1
[3] = molecular target: T1, 15-hydroxyprostaglandin dehydrogenase [NAD(+)] (Homo sapiens, UniProt P15428); experiment: Stability of the compound assessed as prostaglandin 15-hydroxydehydrogenase (unknown origin)-mediated metabolite formation; assay type: ADME
T1 sequence (P15428 whole entry): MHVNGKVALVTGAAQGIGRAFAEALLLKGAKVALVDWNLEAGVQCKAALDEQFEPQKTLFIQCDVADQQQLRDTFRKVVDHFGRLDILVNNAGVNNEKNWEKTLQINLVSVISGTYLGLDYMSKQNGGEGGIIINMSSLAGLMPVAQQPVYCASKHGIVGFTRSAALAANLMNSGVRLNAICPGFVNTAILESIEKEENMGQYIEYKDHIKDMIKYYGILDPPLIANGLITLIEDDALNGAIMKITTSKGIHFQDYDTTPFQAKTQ

Rattus norvegicus = species: Rattus norvegicus; experiment: Binding affinity to prostanoid receptor in Holtzman rat lipocytes assessed as compound equivalent to 1 ng cold PGE1 in displacing [3H]-PGE1 from receptor after 30 mins; assay type: cell-based; conditions: in the assay text read “after 60 mins” for “after 30 mins”
How it was run: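 Test compound at appropriate concentrations incubated with 0.4 ng [3H]-PGE1 and 125 μg rat lipocyte binding preparation for 60 min at 37 °C. Bound [3H]-PGE1 then measured.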

Mus musculus [4] = species: Mus musculus; experiment: Binding affinity to prostanoid receptor in [8-14C]-adenine-treated CD-1 mouse ovary assessed as increase in c-AMP production at 25 ug/mL after 30 mins by paper chromatographic analysis in presence of phosphodiesterase inhibitor theophylline; assay type: tissue-based; conditions: Female gonad; how it was run: as §1
Mus musculus [5] = species: Mus musculus; experiment: Binding affinity to prostanoid receptor in [8-14C]-adenine-treated CD-1 mouse ovary assessed as increase in c-AMP production at 0.05 ug/mL after 30 mins by paper chromatographic analysis in presence of phosphodiesterase inhibitor theophylline; assay type: tissue-based; conditions: Female gonad; how it was run: as §1
Mus musculus [6] = species: Mus musculus; experiment: Binding affinity to prostanoid receptor in [8-14C]-adenine-treated CD-1 mouse ovary assessed as increase in c-AMP production at 1 ug/mL after 30 mins by paper chromatographic analysis in presence of phosphodiesterase inhibitor theophylline; assay type: tissue-based; conditions: Female gonad; how it was run: as §1
Mus musculus [7] = species: Mus musculus; experiment: Binding affinity to prostanoid receptor in [8-14C]-adenine-treated CD-1 mouse ovary assessed as increase in c-AMP production at 0.1 ug/mL after 30 mins by paper chromatographic analysis in presence of phosphodiesterase inhibitor theophylline; assay type: tissue-based; conditions: Female gonad; how it was run: as §1
Mus musculus [8] = species: Mus musculus; experiment: Binding affinity to prostanoid receptor in [8-14C]-adenine-treated CD-1 mouse ovary assessed as increase in c-AMP production at 0.01 ug/mL after 30 mins by paper chromatographic analysis in presence of phosphodiesterase inhibitor theophylline; assay type: tissue-based; conditions: Female gonad; how it was run: as §1
Cavia porcellus [9] = experiment: Inhibition of collagen-induced platelet aggregation in po dosed guinea pig; assay type: functional
How it was run: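 Test compound given orally to guinea pigs. Collagen-induced platelet aggregation then measured. Potency expressed as ED50 in mg/kg.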

Canis familiaris [10] = experiment: Renal vasodilatory activity in dog assessed as increase in renal blood flow administered through infusion into renal artery; assay type: functional, organism-based; conditions: Canis lupus familiaris; Kidney
Cavia porcellus [11] = experiment: Inhibition of collagen-induced platelet aggregation in ip dosed guinea pig; assay type: functional
Canis familiaris [12] = experiment: Renal vasodilatory activity in dog assessed as increase in renal blood flow at 0.5 mg/kg/min, iv administered as infusion relative to control; assay type: functional, Canis lupus familiaris, Kidney
How it was run: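 Anesthetized dogs given intravenous infusion of 0.5 mg/kg/min. Renal blood flow measured electromagnetically in a single kidney. Read-out is the maximum increase above the control flow value.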

Mus musculus [13] = species: Mus musculus; experiment: Binding affinity to prostanoid receptor in [8-14C]-adenine-treated CD-1 mouse ovary assessed as increase in c-AMP production at 50 ug/mL after 30 mins by paper chromatographic analysis in presence of phosphodiesterase inhibitor theophylline; assay type: tissue-based; conditions: Female gonad; how it was run: as §1
Mus musculus [14] = species: Mus musculus; experiment: Binding affinity to prostanoid receptor in [8-14C]-adenine-treated CD-1 mouse ovary assessed as increase in c-AMP production at 200 ug/mL after 30 mins by paper chromatographic analysis in presence of phosphodiesterase inhibitor theophylline; assay type: tissue-based; conditions: Female gonad; how it was run: as §1

SMILES	fold change (FC) (Mus musculus [1])	fold change (FC) (Mus musculus [2])	Stability [3]	Activity (Rattus norvegicus)	fold change (FC) (Mus musculus [4])	also measured
CCCCCC(O)CCCC(CCCCCCC(=O)O)C(C)O (centres undefined)	15	33	Stable	2.5 µgequiv	25	–
CC(=O)C(CCCCO)CCCCCCC(=O)O (centres undefined)	–	1	Stable	450 µgequiv	1	–
CCCCC[C@H](O)/C=C/[C@H]1[C@H](O)CC(=O)[C@@H]1C/C=C\CCCC(=O)O	80	–	–	1.4 ngequiv	–	fold change (FC) (Mus musculus [5]): 35; fold change (FC) (Mus musculus [6]): 75; fold change (FC) (Mus musculus [7]): 57; fold change (FC) (Mus musculus [8]): 14
CCCCCC(O)C#CCC(CCCCCCC(=O)O)C(C)=O (centres undefined)	2	7	Stable	–	4	–
CCCCC[C@H](O)/C=C/[C@H]1[C@H](O)CC(=O)[C@@H]1CCCCCCC(=O)O [ALPROSTADIL]	–	–	–	–	–	fold change (FC) (Mus musculus [5]): 29; inhibition (Cavia porcellus [9]): inactive; Activity (Canis familiaris [10]): Active; ED50 (Cavia porcellus [11]): 0.02 mg/kg; fold change (FC) (Mus musculus [6]): 54; fold change (FC) (Mus musculus [7]): 25; fold change (FC) (Mus musculus [8]): 8
CC(=O)C(CCCCCCC(=O)O)CCCC1(O)CCCCC1 (centres undefined)	1	4	Stable	> 125 µgequiv	3	–
CCCCCCC(O)CCC(CCCCCCC(=O)O)C(C)=O (centres undefined)	5	11	Stable	41 µgequiv	–	–
CC(=O)C(CCCCCCC(=O)O)CCCC(C)O (centres undefined)	–	1	Stable	> 100 µgequiv	1	–
CCCC(O)CCCCCC(CCCCCCC(=O)O)C(C)=O (centres undefined)	4	8	Stable	65 µgequiv	4	–
CCCCC[C@@H](O)CCCC(CCCCCCC(=O)O)C(C)=O (some centres undefined)	5	19	Stable	2.1 µgequiv	12	–
CCCCC[C@@H](O)C#CCC(CCCCCCC(=O)O)C(C)=O (some centres undefined)	2	3	Stable	–	3	–
CCCCCC(O)CCCC(CO)CCCCCCC(=O)O (centres undefined)	8	18	Stable	4.6 µgequiv	9	–
CC(=O)C(CCCCCCCCCO)CCCCCCC(=O)O (centres undefined)	1	1	Stable	> 125 µgequiv	1	–
CCCCCCCC(O)CCCC(CCCCCCC(=O)O)C(C)=O (centres undefined)	19	39	Stable	6.6 µgequiv	37	–
CCCCCC(O)CCCC(CCCCCCC(=O)O)C(C)=O (mixture of isomers) [listing 1 of 2 here]	–	–	Stable	–	–	Activity (Canis familiaris [12]): 92 mL/min; ED50 (Cavia porcellus [9]): 6.5 mg/kg
CCCCCC(=O)CCCC(CCCCCCC(=O)O)C(C)=O (centres undefined)	2	9	Stable	7 µgequiv	4	–
CCCCC[C@H](O)C#CCC(CCCCCCC(=O)O)C(C)=O (some centres undefined)	3	–	Stable	–	7	–
CC(=O)C(CC#CC1(O)CCCCC1)CCCCCCC(=O)O (centres undefined)	–	1	Stable	–	1	–
CCCCCC(O)CCCC(CCCCCCC(=O)O)C(C)=O (mixture of isomers) [listing 2 of 2 here]	11	23	–	1.7 µgequiv	14	fold change (FC) (Mus musculus [13]): 16; fold change (FC) (Mus musculus [14]): 16; fold change (FC) (Mus musculus [6]): 2
CCCCC[C@H](O)CCCC(CCCCCCC(=O)O)C(C)=O (some centres undefined)	19	29	Stable	3.2 µgequiv	25	–
CC(=O)C(CCCCCCC(=O)O)CCCC(O)CCc1ccccc1 (centres undefined)	1	2	Stable	–	1	–
CCCCC(O)CCCCC(CCCCCCC(=O)O)C(C)=O (centres undefined)	9	20	Stable	2.1 µgequiv	9	–
CCCCCC(C)(O)CCCC(CCCCCCC(=O)O)C(C)=O (centres undefined)	4	11	Stable	0.4 µgequiv	9	–
CCCCCC[C@@H](O)C/C=C/CCCCCCCC(=O)O	–	2	–	–	–	fold change (FC) (Mus musculus [13]): 2; fold change (FC) (Mus musculus [14]): 1
CCCCCC(O)/C=C/CC(CCCCCCC(=O)O)C(C)=O (centres undefined)	2	14	Stable	3.2 µgequiv	8	–
CCCCCC(O)CCCC(CCCCCCC(=O)O)C(C)=O (racemic)	7	23	–	–	19	–
CCCCCC(O)CCCC(CCCCCCC(=O)O)C(=O)CC (centres undefined)	6	26	Stable	2.4 µgequiv	17	–
